From ChEMBL document CHEMBL1151813, “Synthesis and cytotoxicity of bidesmosidic betulin and betulinic acid saponins” (J Nat Prod, 2009)

Assays:
PC-3 = assay: Cytotoxicity against human PC3 cells after 48 hrs; assay type: functional, cell-based; conditions: PC-3, 48 h
Summary of the method: (§1)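 Cells grown in MEM (Earle's salts, L-glutamine) with 10% FBS, vitamins, amino acids, pyruvate, penicillin/streptomycin at 37 °C, 5% CO2. 5 × 10³ cells/well adhered 16 h, then increasing concentrations in DMSO (final 0.5% v/v) for 48 h. Resazurin fluorescence read at ex 530/em 590 nm; survival vs control wells after blank subtraction. Three experiments in triplicate; IC50 as mean ± standard deviation.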

MCF7 = assay: Cytotoxicity against human MCF7 cells after 48 hrs; assay type: functional, cell-based; conditions: MCF7, 48 h; summary of the method: as §1
[1] = Cytotoxicity against human WS1 cells after 48 hrs; assay type: cell-based; conditions: WS1, 48 h
A549 = assay: Cytotoxicity against human A549 cells after 48 hrs; assay type: functional, cell-based; conditions: A549, 48 h; summary of the method: as §1
DLD-1 = assay: Cytotoxicity against human DLD1 cells after 48 hrs; assay type: functional, cell-based; conditions: DLD-1, 48 h; summary of the method: as §1

Row | SMILES | IC50 (PC-3) | IC50 (MCF7) | IC50 [1] | IC50 (A549) | IC50 (DLD-1)
1 | C=C(C)[C@@H]1CC[C@]2(CO[C@@H]3O[C@@H](C)[C@H](O)[C@@H](O)[C@H]3O)CC[C@]3(C)[C@H](CC[C@@H]4[C@@]5(C)CC[C@H](O[C@@H]6O[C@@H](C)[C@H](O)[C@@H](O)[C@H]6O)C(C)(C)[C@@H]5CC[C@]43C)[C@@H]12 | 1.8 µM | 1.7 µM | 1.3 µM | 1.9 µM | 1.9 µM
2 | C=C(C)[C@@H]1CC[C@]2(C(=O)O[C@@H]3O[C@H](CO)[C@@H](O)[C@H](O)[C@H]3O)CC[C@]3(C)[C@H](CC[C@@H]4[C@@]5(C)CC[C@H](O[C@@H]6O[C@@H](C)[C@H](O)[C@@H](O)[C@H]6O)C(C)(C)[C@@H]5CC[C@]43C)[C@@H]12 | 11.2 µM | 5.7 µM | 9 µM | 23 µM | 11 µM
3 | C=C(C)[C@@H]1CC[C@]2(CO[C@@H]3O[C@H](CO)[C@@H](O)[C@H](O)[C@H]3O)CC[C@]3(C)[C@H](CC[C@@H]4[C@@]5(C)CC[C@H](O[C@@H]6OC[C@H](O)[C@H](O)[C@H]6O)C(C)(C)[C@@H]5CC[C@]43C)[C@@H]12 | 5.3 µM | 9.5 µM | 4.5 µM | > 100 µM | 19 µM
4 | C=C(C)[C@@H]1CC[C@]2(CO[C@@H]3O[C@H](CO)[C@@H](O)[C@H](O)[C@H]3O)CC[C@]3(C)[C@H](CC[C@@H]4[C@@]5(C)CC[C@H](O[C@@H]6O[C@H](CO)[C@@H](O)[C@H](O)[C@H]6O)C(C)(C)[C@@H]5CC[C@]43C)[C@@H]12 | > 100 µM | 14.5 µM | 20 µM | > 100 µM | 27 µM
5 | C=C(C)[C@@H]1CC[C@]2(C(=O)O[C@@H]3O[C@H](CO)[C@@H](O)[C@H](O)[C@H]3O)CC[C@]3(C)[C@H](CC[C@@H]4[C@@]5(C)CC[C@H](O[C@@H]6OC[C@H](O)[C@H](O)[C@H]6O)C(C)(C)[C@@H]5CC[C@]43C)[C@@H]12 | 68 µM | 23 µM | 50 µM | 76 µM | 60 µM
6 | C=C(C)[C@@H]1CC[C@]2(C(=O)O[C@@H]3O[C@H](CO)[C@@H](O)[C@H](O)[C@H]3O)CC[C@]3(C)[C@H](CC[C@@H]4[C@@]5(C)CC[C@H](O)C(C)(C)[C@@H]5CC[C@]43C)[C@@H]12 | > 100 µM | > 100 µM | > 100 µM | > 100 µM | > 100 µM
7 | COc1cc([C@@H]2c3cc4c(cc3[C@@H](O[C@@H]3O[C@@H]5CO[C@@H](C)O[C@H]5[C@H](O)[C@H]3O)[C@H]3COC(=O)[C@H]23)OCO4)cc(OC)c1O [ETOPOSIDE] | 1.7 µM | 0.7 µM | 34 µM | 1.2 µM | 27 µM
8 | C=C(C)[C@@H]1CC[C@]2(C(=O)O[C@@H]3O[C@@H](C)[C@H](O)[C@@H](O)[C@H]3O)CC[C@]3(C)[C@H](CC[C@@H]4[C@@]5(C)CC[C@H](O[C@@H]6O[C@@H](C)[C@H](O)[C@@H](O)[C@H]6O)C(C)(C)[C@@H]5CC[C@]43C)[C@@H]12 | 7.2 µM | 6 µM | 4.9 µM | 7.2 µM | 7.3 µM
9 | C=C(C)[C@@H]1CC[C@]2(CO[C@@H]3O[C@H](CO)[C@@H](O)[C@H](O)[C@H]3O)CC[C@]3(C)[C@H](CC[C@@H]4[C@@]5(C)CC[C@H](O[C@@H]6O[C@@H](C)[C@H](O)[C@@H](O)[C@H]6O)C(C)(C)[C@@H]5CC[C@]43C)[C@@H]12 | 6.9 µM | 9 µM | 5.3 µM | 16.8 µM | 10.6 µM
10 | C=C(C)[C@@H]1CC[C@]2(CO)CC[C@]3(C)[C@H](CC[C@@H]4[C@@]5(C)CC[C@H](O)C(C)(C)[C@@H]5CC[C@]43C)[C@@H]12 [BETULIN] | 17.9 µM | 23.3 µM | 3.6 µM | 3.8 µM | 6.6 µM
11 | C=C(C)[C@@H]1CC[C@]2(C(=O)O)CC[C@]3(C)[C@H](CC[C@@H]4[C@@]5(C)CC[C@H](O)C(C)(C)[C@@H]5CC[C@]43C)[C@@H]12 [BETULINIC ACID] | 40 µM | 41 µM | 12 µM | 10.3 µM | 15 µM
12 | C=C(C)[C@@H]1CC[C@]2(C(=O)O[C@@H]3O[C@H](CO)[C@@H](O)[C@H](O)[C@H]3O)CC[C@]3(C)[C@H](CC[C@@H]4[C@@]5(C)CC[C@H](O[C@@H]6O[C@H](CO)[C@@H](O)[C@H](O)[C@H]6O)C(C)(C)[C@@H]5CC[C@]43C)[C@@H]12 | 66 µM | 20 µM | 35 µM | > 100 µM | > 100 µM
13 | C=C(C)[C@@H]1CC[C@]2(CO[C@@H]3O[C@H](CO)[C@@H](O)[C@H](O)[C@H]3O)CC[C@]3(C)[C@H](CC[C@@H]4[C@@]5(C)CC[C@H](O)C(C)(C)[C@@H]5CC[C@]43C)[C@@H]12 | > 100 µM | > 100 µM | > 100 µM | > 100 µM | > 100 µM
